From ChEMBL document CHEMBL2040734, “Benzothiazoles: search for anticancer agents” (2012)

What was measured:
Type in all cases: functional
SW-620 = assay: Cytotoxicity against human SW620 cells assessed as cell growth at 100 uM after 48 hrs by sulforhodamine B assay; conditions: SW-620, 48 h, read-out: Activity
EKVX = assay: Cytotoxicity against human EKVX cells assessed as cell growth at 10 uM after 48 hrs by sulforhodamine B assay; conditions: read-out: Activity
Method in brief: (§1)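 Five-dose NCI panel run at 0.01, 0.1, 1, 10 and 100 µM. Cells were in RPMI 1640 with 5% FBS and 2 mM L-glutamine, seeded at 5000–40,000 cells/well and pre-incubated 24 h. Drug was diluted from a DMSO stock into medium with 50 µg/ml gentamicin. Exposure was 48 h at 37 °C, 5% CO2. Cells were fixed with cold TCA and stained with 0.4% SRB, read at 515 nm. Percent growth came from time-zero, control and test absorbances.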

MDA-MB-435 = assay: Cytotoxicity against human MDA-MB-435 cells assessed as cell growth at 1 uM after 48 hrs by sulforhodamine B assay; conditions: MDA-MB-435, 48 h, read-out: Activity
NCI-H322M = assay: Cytotoxicity against human NCI-H322M cells assessed as cell growth at 100 uM after 48 hrs by sulforhodamine B assay; conditions: read-out: Activity
NCI-H522 = assay: Cytotoxicity against human NCI-H522 cells assessed as cell growth at 10 uM after 48 hrs by sulforhodamine B assay; conditions: NCI-H522, 48 h, read-out: Activity
LOX IMVI [1] = assay: Cytotoxicity against human LOXIMVI cells assessed as cell growth at 0.01 uM after 48 hrs by sulforhodamine B assay; conditions: read-out: Activity
SK-MEL-28 [2] = assay: Growth inhibition of human SK-MEL-28 cells after 48 hrs by sulforhodamine B assay; conditions: SK-MEL-28, 48 h
Method in brief: (§2)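 Adherent NCI-60 lines were grown in RPMI 1640 with 5% FBS and 2 mM L-glutamine, plated at 5000–40,000 cells/well and preincubated 24 h. They were then exposed to five concentrations (0.01–100 µM, from a DMSO stock) for 48 h at 37 °C, 5% CO2. Cells were fixed with cold TCA (10% final, 60 min, 4 °C) and stained with 0.4% SRB. Dye was solubilized in 10 mM Tris base and A515 read. GI50 was derived from time-zero, control and treated absorbances.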

DU-145 = assay: Cytotoxicity against human DU145 cells assessed as cell growth at 10 uM after 48 hrs by sulforhodamine B assay; conditions: DU-145, 48 h, read-out: Activity; method in brief: as §1
OVCAR-4 = assay: Cytotoxicity against human OVCAR4 cells assessed as cell growth at 10 '-5 M after 48 hrs by sulforhodamine B assay; conditions: OVCAR-4, 48 h, read-out: Activity
786-0 = assay: Cytotoxicity against human 786-0 cells assessed as cell growth at 10 uM after 48 hrs by sulforhodamine B assay; conditions: 786-0, 48 h, read-out: Activity
Method in brief: (§3)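 NCI-60 five-dose screen. Cells were grown in RPMI 1640 with 5% FBS and 2 mM L-glutamine and preincubated 24 h. Compound (DMSO stock) was tested at 0.01, 0.1, 1, 10 and 100 µM for 48 h at 37 °C. Cells were fixed in situ with cold TCA (final 10%) and stained with 0.4% SRB. A515 was read, and percent growth was calculated against time-zero and control plates.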

SK-MEL-28 [3] = assay: Cytotoxicity against human SK-MEL-28 cells assessed as cell growth at 1 uM after 48 hrs by sulforhodamine B assay; conditions: SK-MEL-28, 48 h, read-out: Activity
NCI-H23 = assay: Cytotoxicity against human NCI-H23 cells assessed as cell growth at 1 uM after 48 hrs by sulforhodamine B assay; conditions: NCI-H23, 48 h, read-out: Activity
OVCAR-5 [4] = assay: Growth inhibition of human OVCAR5 cells after 48 hrs by sulforhodamine B assay; conditions: OVCAR-5, 48 h; method in brief: as §2
IGROV-1 = assay: Cytotoxicity against human IGROV1 cells assessed as cell growth at 10 '-5 M after 48 hrs by sulforhodamine B assay; conditions: IGROV-1, 48 h, read-out: Activity
SN12C = assay: Cytotoxicity against human SN12C cells assessed as cell growth at 0.01 uM after 48 hrs by sulforhodamine B assay; conditions: read-out: Activity
BT-549 = assay: Cytotoxicity against human BT549 cells assessed as cell growth at 10 '-5 M after 48 hrs by sulforhodamine B assay; conditions: BT-549, 48 h, read-out: Activity
Method in brief: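 Primary NCI-60 single-dose screen at 10 µM. Cells were grown in RPMI 1640 with 5% FBS and 2 mM L-glutamine and plated 24 h before drug addition. Compound was solubilized in DMSO, then exposed for 48 h at 37 °C under 5% CO2. Cells were TCA-fixed and stained with SRB, and absorbance was read at 515 nm. Growth was expressed relative to time-zero and untreated controls.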

COLO 205 [5] = assay: Cytotoxicity against human COLO205 cells assessed as cell growth at 100 uM after 48 hrs by sulforhodamine B assay; conditions: COLO 205, 48 h, read-out: Activity; method in brief: as §3
SF-268 = assay: Cytotoxicity against human SF268 cells assessed as cell growth at 0.1 uM after 48 hrs by sulforhodamine B assay; conditions: SF-268, 48 h, read-out: Activity
COLO 205 [6] = assay: Cytotoxicity against human COLO205 cells assessed as cell growth at 10 uM after 48 hrs by sulforhodamine B assay; conditions: COLO 205, 48 h, read-out: Activity; method in brief: as §3
OVCAR-8 = assay: Cytotoxicity against human OVCAR8 cells assessed as cell growth at 10 '-5 M after 48 hrs by sulforhodamine B assay; conditions: OVCAR-8, 48 h, read-out: Activity
LOX IMVI [7] = assay: Cytotoxicity against human LOXIMVI cells assessed as cell growth at 0.1 uM after 48 hrs by sulforhodamine B assay; conditions: read-out: Activity
RXF 393 = assay: Cytotoxicity against human RXF393 cells assessed as cell growth at 100 uM after 48 hrs by sulforhodamine B assay; conditions: RXF 393, 48 h, read-out: Activity
SF-295 = assay: Cytotoxicity against human SF295 cells assessed as cell growth at 10 '-5 M after 48 hrs by sulforhodamine B assay; conditions: SF-295, 48 h, read-out: Activity
NCI-H226 = assay: Growth inhibition of human NCI-H226 cells after 48 hrs by sulforhodamine B assay; conditions: NCI-H226, 48 h; method in brief: as §2
MDA-MB-231 = assay: Cytotoxicity against human MDA-MB-231 cells assessed as cell growth at 0.01 uM after 48 hrs by sulforhodamine B assay; conditions: MDA-MB-231, 48 h, read-out: Activity
HOP-62 = assay: Cytotoxicity against human HOP62 cells assessed as cell growth at 0.1 uM after 48 hrs by sulforhodamine B assay; conditions: HOP-62, 48 h, read-out: Activity; method in brief: as §1
OVCAR-5 [8] = assay: Cytotoxicity against human OVCAR5 cells assessed as cell growth at 10 '-5 M after 48 hrs by sulforhodamine B assay; conditions: OVCAR-5, 48 h, read-out: Activity

Compound `Cc1ccc2nc(Nc3c(C)cccc3C)sc2c1` has a growth at 100 µM (SW-620) of 45%, a growth at 10 µM (EKVX) of 39% and a growth at 1 µM (MDA-MB-435) of -8%. It also gave a growth at 100 µM (NCI-H322M) of 69%, a growth at 10 µM (NCI-H522) of 28% and a growth at 0.01 µM (LOX IMVI [1]) of 94%. For the same compound, the LC50 (SK-MEL-28 [2]) was > 100 µM, the TGI (SK-MEL-28 [2]) was > 100 µM and the growth at 10 µM (DU-145) was 75%. For the same compound, the growth at 10 µM (OVCAR-4) was 63%, the growth at 10 µM (786-0) was 56% and the growth at 1 µM (SK-MEL-28 [3]) was 66%. The growth at 1 µM (NCI-H23) was 79%, the GI50 (OVCAR-5 [4]) was > 100 µM and the LC50 (OVCAR-5 [4]) was > 100 µM. For the same compound, the TGI (OVCAR-5 [4]) was > 100 µM, the growth at 10 µM (IGROV-1) was 49.2% and the growth at 0.01 µM (SN12C) was 88%. It also gave a growth at 10 µM (BT-549) of 37.1%, a growth at 100 µM (COLO 205 [5]) of 64% and a growth at 0.1 µM (SF-268) of 100%. For the same compound, the growth at 10 µM (COLO 205 [6]) was 49%, the growth at 10 µM (OVCAR-8) was 56.4% and the growth at 0.1 µM (LOX IMVI [7]) was 93%. For the same compound, the growth at 100 µM (RXF 393) was 24%, the growth at 10 µM (SF-295) was 18.9% and the GI50 (NCI-H226) was > 100 µM. The LC50 (NCI-H226) was > 100 µM, the TGI (NCI-H226) was > 100 µM and the growth at 0.01 µM (MDA-MB-231) was 85%. It also gave a growth at 0.1 µM (HOP-62) of 98% and a growth at 10 µM (OVCAR-5 [8]) of 65.6%.

`Clc1cccc(Cl)c1Nc1nc2cccc(Cl)c2s1` was tested, and the growth at 100 µM (SW-620) was -82%, the growth at 10 µM (EKVX) was -89% and the growth at 1 µM (MDA-MB-435) was 46%. The growth at 100 µM (NCI-H322M) was -95%, the growth at 10 µM (NCI-H522) was -71% and the growth at 0.01 µM (LOX IMVI [1]) was 94%. For the same compound, the GI50 (SK-MEL-28 [2]) was 1.46 µM, the LC50 (SK-MEL-28 [2]) was 6.02 µM and the TGI (SK-MEL-28 [2]) was 2.96 µM. It also gave a growth at 10 µM (DU-145) of -96%, a growth at 10 µM (OVCAR-4) of 6.72% and a growth at 10 µM (786-0) of -93%. The growth at 1 µM (SK-MEL-28 [3]) was 77%, the growth at 1 µM (NCI-H23) was 59% and the GI50 (OVCAR-5 [4]) was 1.48 µM. It also gave an LC50 (OVCAR-5 [4]) of 5.61 µM, a TGI (OVCAR-5 [4]) of 2.88 µM and a growth at 10 µM (IGROV-1) of 3.69%. For the same compound, the growth at 0.01 µM (SN12C) was 91%, the growth at 10 µM (BT-549) was -67.8% and the growth at 100 µM (COLO 205 [5]) was -52%. For the same compound, the growth at 0.1 µM (SF-268) was 97%, the growth at 10 µM (COLO 205 [6]) was -91% and the growth at 10 µM (OVCAR-8) was -13.8%. The growth at 0.1 µM (LOX IMVI [7]) was 89%, the growth at 100 µM (RXF 393) was -40% and the growth at 10 µM (SF-295) was -45.1%. For the same compound, the GI50 (NCI-H226) was 1.18 µM, the LC50 (NCI-H226) was 6.95 µM and the TGI (NCI-H226) was 2.86 µM. It also gave a growth at 0.01 µM (MDA-MB-231) of 92%, a growth at 0.1 µM (HOP-62) of 96% and a growth at 10 µM (OVCAR-5 [8]) of 1.07%.
